The source made the active and inactive calls.
Assays:
[1] = molecular target: T1, Fatty-acid amide hydrolase 1 (Homo sapiens) (UniProt O00519); assay: Ratio of Kinact to Ki for histidine6-tagged human FAAH
T1 sequence (whole entry): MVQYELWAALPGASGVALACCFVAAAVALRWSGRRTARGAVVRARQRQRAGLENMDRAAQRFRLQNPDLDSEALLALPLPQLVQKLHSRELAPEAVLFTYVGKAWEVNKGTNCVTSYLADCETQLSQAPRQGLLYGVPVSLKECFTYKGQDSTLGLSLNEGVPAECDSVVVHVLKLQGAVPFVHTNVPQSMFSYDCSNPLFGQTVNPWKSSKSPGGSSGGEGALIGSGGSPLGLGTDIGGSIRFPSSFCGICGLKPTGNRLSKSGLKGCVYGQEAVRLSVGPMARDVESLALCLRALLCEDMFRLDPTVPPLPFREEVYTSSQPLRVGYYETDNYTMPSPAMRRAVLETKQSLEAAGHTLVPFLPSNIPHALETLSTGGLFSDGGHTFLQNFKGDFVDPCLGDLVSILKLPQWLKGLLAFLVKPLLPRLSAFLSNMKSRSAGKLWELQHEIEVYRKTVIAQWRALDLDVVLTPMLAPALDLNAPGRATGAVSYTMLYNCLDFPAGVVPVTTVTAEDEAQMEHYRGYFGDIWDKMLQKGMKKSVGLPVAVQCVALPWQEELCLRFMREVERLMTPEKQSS
Outline: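 Human FAAH construct: aa 32–579, N-terminal transmembrane-deleted, N-terminal His6 tag, expressed in E. coli and purified to >95% by SDS–PAGE. Potency measured as kinact/Ki in a GDH-coupled FAAH assay in 384-well format. kobs was plotted against [I]; kinact/Ki came from the slope kinact/[Ki(1+[S]/Km)].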

[2] = molecular target: T2, Fatty-acid amide hydrolase 1 (Rattus norvegicus) (UniProt P97612); assay: Ratio of Kinact to Ki for histidine6-tagged rat FAAH
T2 sequence (whole entry): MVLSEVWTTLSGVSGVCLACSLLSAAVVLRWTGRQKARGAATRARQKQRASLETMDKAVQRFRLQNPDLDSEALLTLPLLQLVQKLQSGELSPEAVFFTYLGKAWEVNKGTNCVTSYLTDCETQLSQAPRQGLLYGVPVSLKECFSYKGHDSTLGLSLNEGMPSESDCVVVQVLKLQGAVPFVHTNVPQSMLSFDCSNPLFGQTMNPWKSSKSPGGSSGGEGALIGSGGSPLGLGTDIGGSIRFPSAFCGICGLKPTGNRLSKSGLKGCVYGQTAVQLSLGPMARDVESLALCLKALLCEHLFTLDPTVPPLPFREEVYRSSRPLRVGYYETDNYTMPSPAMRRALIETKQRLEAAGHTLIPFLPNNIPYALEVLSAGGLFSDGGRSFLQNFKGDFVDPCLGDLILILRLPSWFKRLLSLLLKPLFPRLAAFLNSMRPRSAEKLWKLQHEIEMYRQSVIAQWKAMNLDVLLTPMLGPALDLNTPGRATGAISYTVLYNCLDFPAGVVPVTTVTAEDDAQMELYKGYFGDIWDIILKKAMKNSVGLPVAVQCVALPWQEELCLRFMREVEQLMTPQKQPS
Outline: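 Rat FAAH construct: aa 30–579, N-terminal transmembrane-deleted, N-terminal His6 tag, E. coli-expressed and purified to >95% purity. Activity read by a GDH-coupled enzyme assay in 384-well plates. Second-order kinact/Ki was derived from the linear slope of kobs versus [I], correcting with (1+[S]/Km).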

[3] = molecular target: T3, Fatty-acid amide hydrolase 1 (Mus musculus) (UniProt O08914); assay: Inhibition of histidine6-tagged FAAH from mouse liver proteomes at 10 to 100 uM
T3 sequence (whole entry): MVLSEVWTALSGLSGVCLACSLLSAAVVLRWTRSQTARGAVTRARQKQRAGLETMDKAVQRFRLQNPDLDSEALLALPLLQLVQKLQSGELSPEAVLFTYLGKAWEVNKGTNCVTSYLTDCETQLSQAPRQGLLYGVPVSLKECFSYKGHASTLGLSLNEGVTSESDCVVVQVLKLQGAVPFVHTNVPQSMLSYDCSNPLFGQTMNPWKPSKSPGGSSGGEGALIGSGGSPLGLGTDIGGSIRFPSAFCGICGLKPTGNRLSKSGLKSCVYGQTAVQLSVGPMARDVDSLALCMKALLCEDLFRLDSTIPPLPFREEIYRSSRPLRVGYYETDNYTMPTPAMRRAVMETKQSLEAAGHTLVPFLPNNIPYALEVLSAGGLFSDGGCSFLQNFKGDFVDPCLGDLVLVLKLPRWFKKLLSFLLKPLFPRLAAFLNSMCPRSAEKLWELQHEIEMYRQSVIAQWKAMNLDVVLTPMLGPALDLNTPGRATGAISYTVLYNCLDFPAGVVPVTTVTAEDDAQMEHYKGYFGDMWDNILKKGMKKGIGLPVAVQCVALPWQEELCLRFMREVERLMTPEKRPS
Outline: (§1)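 Competitive activity-based protein profiling with FP probe labeling of serine hydrolases. Proteomes used: soluble mouse liver, mouse kidney, human liver and human heart, plus human brain membrane. Compounds tested at 100 μM, reference at 10 and 100 μM. Inhibited bands were read by gel; FAAH and off-target labeling were judged by band loss.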

[4] = molecular target: T3, Fatty-acid amide hydrolase 1 (Mus musculus); assay: Inhibition of histidine6-tagged FAAH from mouse kidney proteomes at 10 to 100 uM; format: tissue-based; outline: as §1
[5] = molecular target: T1, Fatty-acid amide hydrolase 1 (Homo sapiens); assay: Inhibition of histidine6-tagged FAAH from human liver proteomes at 10 to 100 uM; outline: as §1
[6] = molecular target: T1, Fatty-acid amide hydrolase 1 (Homo sapiens); assay: Inhibition of histidine6-tagged FAAH from human heart proteomes at 10 to 100 uM; outline: as §1
[7] = molecular target: T1, Fatty-acid amide hydrolase 1 (Homo sapiens); assay: Inhibition of histidine6-tagged FAAH from human brain proteomes at 10 to 100 uM; outline: as §1
Rattus norvegicus [8] = assay: Antihyperalgesic activity in complete Freund's adjuvant-induced rat inflammatory pain model assessed as reduction in mechanical allodynia after 4 hrs postdosing; format: functional
Outline: (§2)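 Rat CFA inflammatory pain model: complete Freund's adjuvant injected subcutaneously into hind paw plantar surface; testing at day 5 post-injection. Compound given ip at 3, 10 and 30 mg/kg; naproxen 10 mg/kg ip as reference. Mechanical paw weight threshold measured 4 h after dosing, compared with vehicle group; n = 8 rats/group.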

Rattus norvegicus [9] = assay: Antihyperalgesic activity in complete Freund's adjuvant-induced rat inflammatory pain model assessed as reduction in mechanical allodynia at 10 mg/kg, ip; format: functional, organism-based; design: dose 10 mg/kg; outline: as §2

## COc1ccc(NC(=O)N2CCN(Cc3sc4ccccc4c3C)CC2)cn1
[1]
  Ratio: < 10 M⁻¹ s⁻¹
[2]
  Ratio: 1060 M⁻¹ s⁻¹
[3]
  inhibition: Active
[4]
  inhibition: Active
[5]
  inhibition: Active
[6]
  inhibition: Active
[7]
  inhibition: Active
Rattus norvegicus [8]
  Activity: Dose-dependent effect
Rattus norvegicus [8]; read-out: MED
  minimal effective dose: 10 mg/kg
Rattus norvegicus [9]
  Activity: Active

## Cc1ccc(NC(=O)N2CCN(Cc3sc4ccccc4c3C)CC2)cn1
[1]
  Ratio: 44 M⁻¹ s⁻¹
[2]
  Ratio: 390 M⁻¹ s⁻¹
[3]
  inhibition: Active
[4]
  inhibition: Active
[5]
  inhibition: Active
[6]
  inhibition: Active
[7]
  inhibition: Active

Source: ChEMBL document CHEMBL1152917, “Benzothiophene piperazine and piperidine urea inhibitors of fatty acid amide hydrolase (FAAH)” (2009)
